In brackets after ≈: the same amount, converted by molar mass.

Results on 25 molecules are retold here after ChEMBL document CHEMBL1140339, “Spiro and dispiro-1,2,4-trioxolanes as antimalarial peroxides: charting a workable structure-activity relationship using simple prototypes” (J Med Chem, 2005).

For experiment [1], the system named is Mus musculus. The experiment is described as follows: Survival of mice to 30-day postinfection with Plasmodium berghei upon 100 mg/kg upon subcutaneous dose was determined. Type of experiment: functional. In a few lines:
(§1)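 P. berghei-infected MORO mice, groups of three, treated 1 day postinfection with a single dose (100 or 10 mg/kg, po or sc) dissolved or suspended in 3% ethanol/7% Tween-80. Activity is percent reduction in parasitemia on day 3 postinfection versus untreated controls. Survival time is compared with an untreated control group. Individual measurements generally differed by less than 10%.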

For experiment [2], the system named is Plasmodium falciparum. Description: In vitro inhibition of chloroquine-resistant Plasmodium falciparum K1. Type of experiment: functional, organism-based.
The subject of experiment [3] is Mus musculus. Description: Antimalarial activity (100 mg/kg, subcutaneously) given 1 day post infection of mice (Mus musculus) with Plasmodium berghei is its ability to reduce parasitemia on day 3 post infection. Type of experiment: functional. In a few lines: as §1
The subject of experiment [4] is Mus musculus. The experiment is described as follows: Survival of mice to 30-day postinfection with Plasmodium berghei upon 100 mg/kg peroral dose was determined. The class given is functional. The note with it: route oral. In outline: as §1
Experiment [5] concerns Plasmodium falciparum. The experiment is described as follows: In vitro inhibition of chloroquine-sensitive Plasmodium falciparum NF54. The class given is functional, organism-based.
For experiment [6], the system named is Mus musculus. Description: Antimalarial activity (100 mg/kg, peroral) given 1 day post infection of mice (Mus musculus) with Plasmodium berghei is its ability to reduce parasitaemia on day 3 post infection. Type of experiment: functional. In a few lines:
as §1

For experiment [7], the system named is Mus musculus. Description: Survival of mice to 30-day postinfection with Plasmodium berghei upon 10 mg/kg peroral dose was determined. Type of experiment: functional. The note with it: route oral. In outline: as §1
For experiment [8], the system named is Mus musculus. The experiment is described as follows: Antimalarial activity (10 mg/kg, subcutaneously) given 1 day post infection of mice (Mus musculus) with Plasmodium berghei is its ability to reduce parasitemia on day 3 post infection. Type of experiment: functional. In outline: as §1
Experiment [9] concerns Mus musculus. The experiment is described as follows: Survival of mice to 30-day postinfection with Plasmodium berghei upon 10 mg/kg upon subcutaneous dose was determined. The class given is functional. In outline: as §1
The subject of experiment [10] is Mus musculus. The experiment is described as follows: Antimalarial activity (10 mg/kg, peroral) given 1 day post infection of mice (Mus musculus) with Plasmodium berghei is its ability to reduce parasitaemia on day 3 post infection. The class given is functional. In outline: as §1
In experiment [11] the test system is Mus musculus. Description: Effective dose required to reduce the parasitemia in mice when compound administered with SSV after 3 day postinfection. Type of experiment: functional.
Experiment [12] is filed under the species Mus musculus. The experiment is described as follows: Effective dose required to reduce the parasitemia in mice by suppressive test after 4 day postinfection. Type of experiment: functional. In a few lines:
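Peters 4-day suppressive test in P. berghei-infected mice with multiple daily oral doses. ED50/ED90 are given in (mg/kg)/day.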

Experiment [13] deals with Mus musculus. The experiment is described as follows: Effective dose required to reduce the parasitemia in mice when compound administered with Tween-80 after 3 day postinfection. Type of experiment: functional.

For the molecule `O=C1CCC2(CC1)OOC1(CCCCC1)O2`, the Survival in experiment [1] and in experiment [4] was 5 days throughout. Further, the concentration for half-maximal inhibition (IC50) is 0.015 µg/mL (≈ 0.0663 µM) in experiment [2] and 0.039 µg/mL (≈ 0.172 µM) in experiment [5]. For the same molecule, the Reduction in experiment [3] and in [6] was 0% in each case.

For `CC(C)(C)C1CCC2(CC1)OOC1(CCC(c3ccccc3)CC1)O2` (centres undefined), the IC50 amounted to 0.077 µg/mL (≈ 0.224 µM) in experiment [2] and 0.062 µg/mL (≈ 0.18 µM) in experiment [5]. This molecule also showed a Survival in experiment [7] of 0 days.

In the case of `CC1(C)COC2(CCC3(CC2)OOC2(CC(C)(C)CC(C)(C)C2)O3)OC1`, the Survival in experiment [7] and in experiment [9] was 5.7 days throughout. Also, the Reduction in experiment [8] and in experiment [10] was 0% throughout.

As for `CC1(C)CCC2(CC1)OOC1(O2)C2CC3CC(C2)CC1C3` (centres undefined), the IC50 in experiment [2] was 0.0023 µg/mL (≈ 0.00787 µM); in experiment [5], 0.0035 µg/mL (≈ 0.012 µM). The figures for the Survival in [7] and in [9] were 6.7 days and 11.7 days, respectively. The same molecule had a Reduction in experiment [10] of 80%.

With `CCN(CC)CCCC(C)Nc1ccnc2cc(Cl)ccc12` (centres undefined) [CHLOROQUINE], in experiment [11], the ED50 is reported as 1.9 (mg/kg)/day and the ED90 is given as 4.2 (mg/kg)/day.

For `c1ccc(C2(c3ccccc3)OOC3(O2)C2CC4CC(C2)CC3C4)cc1` (centres undefined), the IC50 in experiment [2] was found to be 0.0023 µg/mL (≈ 0.0066 µM); in [5], 0.0026 µg/mL (≈ 0.00746 µM). In addition, the figures for the Survival in [7] and in experiment [9] were 6 days and 7 days, respectively. For the same molecule, the Reduction in experiment [8] stood at 92%; in experiment [10] it was 68%.

In the case of `C1CCC2(CC1)COC1(O2)C2CC3CC(C2)CC1C3` (centres undefined), the Survival in [1] and in [4] was 5.6 days each time. Moreover, the concentration for half-maximal inhibition (IC50) in [2] and in experiment [5] was greater than 1 µg/mL in each case. Besides, the Reduction in experiment [3] and in [6] was 0% in each case.

On to `C1C2CC3CC1CC(C2)C31OOC2(O1)C1CC3CC(C1)CC2C3` (centres undefined), for which the Survival in [1] and in [4] was 5.3 days each time. Besides, the half-inhibitory concentration (IC50) in [2] was 0.95 µg/mL (≈ 3 µM); in [5] it was 0.779 µg/mL (≈ 2.46 µM). Further, the Reduction in experiment [3] and in [6] was 0% in each case.

As to `C1CC2(CCO1)OOC1(O2)C2CC3CC(C2)CC1C3` (centres undefined), the Survival in experiment [1] amounted to 7.7 days; in experiment [7], 6 days. Moreover, the Reduction in experiment [8] is 99.6%; in experiment [10], 35%.

As for `c1ccc(CC2(Cc3ccccc3)OOC3(O2)C2CC4CC(C2)CC3C4)cc1` (centres undefined), the figures for the IC50 in experiment [2] and in experiment [5] were 0.0031 µg/mL (≈ 0.00823 µM) and 0.003 µg/mL (≈ 0.00797 µM), respectively. Further, the Survival in experiment [7] is 6.7 days; in experiment [9], 8 days. Besides, the Reduction turned out to be 99.7% in experiment [8] and 88% in experiment [10].

For `OC1CCC2(CC1)OOC1(O2)C2CC3CC(C2)CC1C3` (centres undefined), the Survival in [7] was found to be 6.7 days; in [9], 8.7 days. Besides, the Reduction in [8] was 91%; in experiment [10], 79%.

With `CC(C)(C)C1CCC2(CC1)OOC1(O2)C2CC3CC(C2)CC1C3` (centres undefined), the figures for the half-maximal inhibitory concentration (IC50) in experiment [2] and in experiment [5] were 0.063 µg/mL (≈ 0.197 µM) and 0.084 µg/mL (≈ 0.262 µM), respectively. Further, the Survival in experiment [7] was 5 days; in experiment [9], 5.3 days. Further, the Reduction in experiment [8] and in experiment [10] was 0% throughout.

In the case of `C1CCC2(CC1)OCC1(O2)C2CC3CC(C2)CC1C3` (centres undefined), the Survival in experiment [1] was 5.6 days; in [4] it was 5.8 days. The IC50 in experiment [2] and in experiment [5] was greater than 1 µg/mL throughout. For the same molecule, the Reduction in [3] and in [6] was 0% each time.

`C[C@@H]1CC[C@H]2[C@@H](C)C(=O)O[C@@H]3O[C@@]4(C)CC[C@@H]1[C@]32OO4` [ARTEMISININ]: the Survival in experiment [1] amounted to 14 days. In [2], this molecule returned an IC50 of 0.0016 µg/mL (≈ 0.00567 µM). In addition, the Reduction in experiment [3] is greater than 99.99%; in experiment [6], 98%.

For the molecule `C[C@H]1[C@H](OC(=O)CCC(=O)O)O[C@@H]2O[C@@]3(C)CC[C@H]4[C@H](C)CC[C@@H]1[C@@]24OO3` [ARTESUNATE], the values for the ED50 in experiment [12], in [13] and in experiment [11] were 2.4 (mg/kg)/day, 5 (mg/kg)/day and 5.9 (mg/kg)/day, respectively. Further, the ED90 in experiment [12] is on record as 13 (mg/kg)/day; in experiment [13], 13 (mg/kg)/day; in experiment [11] it was 21 (mg/kg)/day. Also, the Survival in experiment [7] and in [9] was 6.8 days throughout. Also, the Reduction in experiment [8] and in experiment [10] was 65% throughout.

Consider `CC1(C)COC2(CCC3(CC2)OOC2(O3)C3CCCC2CCC3)OC1` (centres undefined), for which the IC50 came out at 0.041 µg/mL (≈ 0.116 µM) in experiment [2] and 0.049 µg/mL (≈ 0.139 µM) in experiment [5]. For the same molecule, the Survival in experiment [7] came to 5 days; in experiment [9], 5.3 days. In addition, the Reduction in [8] worked out at 6%; in experiment [10] it was 1%.

Consider `Fc1ccc(C2(c3ccc(F)cc3)OOC3(CCC(c4ccccc4)CC3)O2)cc1` (centres undefined), for which the figures for the Survival in experiment [7] and in [9] were 5.3 days and 5.7 days, respectively. The Reduction in experiment [8] and in [10] was 0% throughout.

In the case of `c1ccc(C2CCC3(CC2)OOC2(O3)C3CCCC2CCC3)cc1` (centres undefined), the IC50 in [2] and in experiment [5] was greater than 0.1 µg/mL in each case. Besides, the Survival in experiment [7] and in [9] was 5 days each time. Besides, the Reduction in [8] and in experiment [10] was 0% each time.

Turning to `CC(C)C1CCC2(CC1)OOC1(O2)C2CC3CC(C2)CC1C3` (centres undefined), the IC50 in experiment [2] turned out to be 0.0014 µg/mL (≈ 0.00457 µM); in experiment [5], 0.002 µg/mL (≈ 0.00653 µM). Moreover, the results for the Survival in [7] and in experiment [9] were 7.3 days and 9 days, respectively. The Reduction in [8] was 9.89%; in experiment [10], 99%.

`O=S1(=O)CCC2(CC1)OOC1(O2)C2CC3CC(C2)CC1C3` (centres undefined): the Survival in [7] amounted to 7 days; in experiment [9] it was 7.3 days. The Reduction in experiment [8] is 97%; in experiment [10], 77%.

As for `c1ccc(C2(c3ccccc3)CCC3(CC2)OOC2(O3)C3CC4CC(C3)CC2C4)cc1` (centres undefined), the IC50 in [2] was 0.042 µg/mL (≈ 0.101 µM); in experiment [5], 0.06 µg/mL (≈ 0.144 µM). In addition, the results for the Survival in experiment [7] and in [9] were 5.3 days and 5.7 days, respectively. Also, the Reduction in [8] and in experiment [10] was 0% in each case.

In the case of `CCCC1CCC2(CC1)OOC1(O2)C2CC3CC(C2)CC1C3` (centres undefined), the IC50 in experiment [2] was determined as 0.0011 µg/mL (≈ 0.00359 µM); in experiment [5], 0.0021 µg/mL (≈ 0.00685 µM). For the same molecule, the Survival in experiment [7] was 8.4 days; in [9], 16.5 days.

Turning to `C1CCCCCC2(CCCCC1)OOC1(O2)C2CC3CC(C2)CC1C3` (centres undefined), the Survival in experiment [1] was found to be 7 days; in [7] it was 7.4 days. This molecule came in with a Reduction in experiment [8] of 90%.

As for `CC1(C)CC(C)(C)CC2(C1)OOC1(O2)C2CC3CC(C2)CC1C3` (centres undefined), the IC50 in [2] was determined as 0.0031 µg/mL (≈ 0.00967 µM); in experiment [5], 0.005 µg/mL (≈ 0.0156 µM). Moreover, the Survival in experiment [7] worked out at 7 days; in [9], 97 days. Moreover, the Reduction was 99.9% in experiment [8] and 88% in experiment [10].

For `C1CCC2(CC1)OOC1(CCCCC1)O2`, the Survival in experiment [1] and in experiment [4] was 5.3 days throughout. Also, the figures for the IC50 in experiment [2] and in experiment [5] were 0.1 µg/mL (≈ 0.471 µM) and 0.504 µg/mL (≈ 2.37 µM), respectively. Moreover, the Reduction in experiment [3] and in experiment [6] was 0% throughout.

Broadly, the IC50 is the concentration at which inhibition is half-maximal. A high value points to lower potency.
